Test results: ChEMBL document CHEMBL3603801 (J Med Chem, 2015)

How the values were obtained:
[1] = Volume of distribution at steady state in rat at 0.5 mg/kg, iv; type: ADME, organism-based; conditions: in vivo, read-out: Vdss
[2] = Ratio of drug level in rat brain to plasma at 0.5 mg/kg, iv after 0.5 hrs; type: ADME, organism-based; conditions: brain and plasma, read-out: BPR
Procedure, shortened: (§1)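 Rats given 0.5 mg/kg iv in 10% DMA + 10% Solutol HS15 + 80% saline, or for some compounds 10% DMA + 10% Solutol HS15 + 80% (30% (2-hydroxypropyl)-β-cyclodextrin in saline). Brain:plasma and CSF:plasma ratios taken at 0.5 and 2 h; quantification limit 1.00 ng/mL.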

[3] = Ratio of drug level in rat brain to plasma at 0.5 mg/kg, iv after 2 hrs; type: ADME, organism-based; conditions: brain and plasma, read-out: BPR; procedure, shortened: as §1
[4] = Ratio of drug level in rat cerebrospinal fluid to plasma at 0.5 mg/kg, iv after 0.5 hrs; type: ADME, organism-based, CSF/Plasma; conditions: cerebrospinal fluid and plasma; procedure, shortened: as §1
[5] = Ratio of drug level in rat cerebrospinal fluid to plasma at 0.5 mg/kg, iv after 2 hrs; type: ADME, organism-based, CSF/Plasma; conditions: cerebrospinal fluid and plasma
[6] = Oral bioavailability in rat; type: ADME, organism-based; conditions: in vivo
[7] = Apparent permeability across apical to basolateral side of human Caco2 cells; type: ADME, cell-based; conditions: Caco-2
Procedure, shortened: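 Caco-2 monolayer; apparent permeability measured in the apical-to-basolateral direction, with efflux ratio also reported.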

Vd [1] [L/kg] | Kp at 0.5 h [2] | Kp at 2 h [3] | Kp at 0.5 h [4] | Kp at 2 h [5] | Structure (SMILES) | bioavailability [6] [%] | Papp A→B [7] [×10⁻⁶ cm/s]
4.9 | 4.7 | 6.7 | 0.01 |  | N#Cc1ccc(-c2cc(-c3cc(Cl)cc(C#N)c3)ncn2)nc1 |  | 
2.5 | 1.7 | 1.9 | 0.02 | 0.01 | Cc1cc(C#N)cc(-c2cc(-n3cccn3)ncn2)c1 |  | 
3.3 | 5.5 | 8.2 | 0.04 | 0.07 | N#Cc1cc(C#N)cc(-c2cc(-c3ccc(F)cn3)ncn2)c1 |  | 
4.4 | 1.7 | 1.9 | 0.01 |  | N#Cc1cc(Cl)cc(-c2cc(-c3ccccn3)ncn2)c1 |  | 

Structure (SMILES) | Vd [1] [L/kg] | Kp at 0.5 h [2] | Kp at 2 h [3] | Kp at 0.5 h [4] | Kp at 2 h [5] | bioavailability [6] [%] | Papp A→B [7] [×10⁻⁶ cm/s]
N#Cc1cc(Cl)cc(-c2cc(-c3ccc(F)cn3)ncn2)c1 | 3.7 | 2.9 | 2.7 | 0.01 |  | 100 | 13
